Measurements: ChEMBL document CHEMBL3044690, “Synthesis and herbicidal activity of 2-cyano-3-(2-chlorothiazol-5-yl)methylaminoacrylates” (2004)

Assays:
Format in all cases: functional
Brassica napus [1] = test: Postemergence herbicidal activity against Brassica napus (oilseed rape) under greenhouse condition at 150 g/ha applied after expansion of true leaf
Summary of the method: (§1)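 Seeds sown in 6-cm-diameter boxes of artificial mixed soil. Boxes were kept under plastic film until emergence to hold moisture, and plants were grown in a greenhouse. Above-ground fresh weight was weighed 10 days after treatment. Control efficiency is reported as percent inhibition.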

Brassica napus [2] = test: Postemergence herbicidal activity against Brassica napus (oilseed rape) under greenhouse condition at 300 g/ha applied after expansion of true leaf; summary of the method: as §1
Brassica napus [3] = test: Postemergence herbicidal activity against Brassica napus (oilseed rape) under greenhouse condition at 75 g/ha applied after expansion of true leaf; summary of the method: as §1
Brassica napus [4] = test: Postemergence herbicidal activity against Brassica napus (oilseed rape) under greenhouse condition at 18.75 g/ha applied after expansion of true leaf; summary of the method: as §1
Brassica napus [5] = test: Postemergence herbicidal activity against Brassica napus (oilseed rape) under greenhouse condition at 37.5 g/ha applied after expansion of true leaf; summary of the method: as §1
Amaranthus retroflexus [6] = test: Post-emergence herbicidal activity against Amaranthus retroflexus under greenhouse condition at 750 g/ha applied after expansion of true leaf; summary of the method: as §1
Amaranthus retroflexus [7] = test: (§2) Post-emergence herbicidal activity against Amaranthus retroflexus under greenhouse condition at […] applied after expansion of true leaf; summary of the method: as §1
Brassica napus [8] = test: Postemergence herbicidal activity against Brassica napus (oilseed rape) under greenhouse condition at 750 g/ha applied after expansion of true leaf; summary of the method: as §1
Amaranthus retroflexus [9] = test: as §2; summary of the method: as §1; remark: listed apart in the source
Brassica napus [10] = test: Postemergence herbicidal activity against Brassica napus (oilseed rape) under greenhouse condition at 375 g/ha applied after expansion of true leaf; summary of the method: as §1
Brassica napus [11] = test: Postemergence herbicidal activity against Brassica napus (oilseed rape) under greenhouse condition at 1.5 kg/ha applied after expansion of true leaf; summary of the method: as §1
Brassica napus [12] = test: Postemergence herbicidal activity against Brassica napus (oilseed rape) under greenhouse condition at 187.5 g/ha applied after expansion of true leaf; summary of the method: as §1
Amaranthus retroflexus [13] = test: Post-emergence herbicidal activity against Amaranthus retroflexus under greenhouse condition at 1.5 kg/ha applied after expansion of true leaf; summary of the method: as §1
Brassica napus [14] = test: Preemergence herbicidal activity against Brassica napus (oilseed rape) under greenhouse condition at 1.5 kg/ha applied immediately after seed planting; summary of the method: as §1
Medicago sativa [15] = test: Postemergence herbicidal activity against Medicago sativa (alfalfa) under greenhouse condition at 1.5 kg/ha applied after expansion of true leaf; summary of the method: as §1
Amaranthus retroflexus [16] = test: Pre-emergence herbicidal activity against Amaranthus retroflexus under greenhouse condition at 1.5 kg/ha applied immediately after seed planting; summary of the method: as §1
Medicago sativa [17] = test: Preemergence herbicidal activity against Medicago sativa (alfalfa) under greenhouse condition at 1.5 kg/ha applied immediately after seed planting; summary of the method: as §1

SMILES	Activity (Brassica napus [1]) [%]	Activity (Brassica napus [2]) [%]	Activity (Brassica napus [3]) [%]	Activity (Brassica napus [4]) [%]	Activity (Brassica napus [5]) [%]	Activity (Amaranthus retroflexus [6]) [%]	Activity (Amaranthus retroflexus [7]) [%]	Activity (Brassica napus [8]) [%]	Activity (Amaranthus retroflexus [9]) [%]	Activity (Brassica napus [10]) [%]	Activity (Brassica napus [11]) [%]	Activity (Brassica napus [12]) [%]	Activity (Amaranthus retroflexus [13]) [%]	Activity (Brassica napus [14]) [%]	Activity (Medicago sativa [15]) [%]	Activity (Amaranthus retroflexus [16]) [%]	Activity (Medicago sativa [17]) [%]
CCOCCOC(=O)/C(C#N)=C(\NCc1cnc(Cl)s1)C(C)C	100	100	98	15	52	100	81	100	67	100	100	100	96	96	19	54	16
CCOCCOC(=O)/C(C#N)=C(\NCc1ccc(Cl)cc1)C(C)C	–	–	–	–	–	–	–	–	–	–	96	–	94	0	28	52	0
COCCOC(=O)/C(C#N)=C(/C)NCc1cnc(Cl)s1	–	–	–	–	–	–	–	–	–	–	100	–	81	78	26	45	0
CCOCCOC(=O)/C(C#N)=C(/C)NCc1cnc(Cl)s1	–	–	–	–	–	98	78	96	73	59	95	39	100	93	94	87	47
CCOCCOC(=O)/C(C#N)=C(/CC)NCc1cnc(Cl)s1	–	–	–	–	–	57	50	69	42	60	100	29	83	91	70	70	46
CCOCCOC(=O)/C(C#N)=C(\NCc1cnc(Cl)s1)SC	–	–	–	–	–	91	48	100	41	57	100	48	78	40	49	76	28
